Results on 17 molecules are retold here after ChEMBL document CHEMBL1629488, “Synthesis and biological evaluation of 2-(3',4',5'-trimethoxybenzoyl)-3-aryl/arylaminobenzo[b]thiophene derivatives as a novel class of antiproliferative agents” (Eur J Med Chem, 2010).

One assay concerns A549. Briefly: Antiproliferative activity against human A549 cells after 72 hrs by MTT assay. The assay is classed as functional, cell-based. The note with it: A549, 72 h. The essentials:
(§1)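 A549 and HeLa cells grown in DMEM with 10% FBS and penicillin/streptomycin. Plated at 8 × 10^3 cells/well and held 18 h at 37 °C in 5% CO2. Medium replaced with compound in complete medium at varied concentrations for 72 h at 37 °C, then MTT read.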
A general note: Tetrazolium assays rely on reduction of a dye to a coloured formazan, in cell work by metabolically active cells.

In another assay the test system is HL-60. Put plainly: Antiproliferative activity against human HL60 cells after 72 hrs by MTT assay. The class given is functional, cell-based. The note with it: HL-60, 72 h.
The test system of another assay is K562. Briefly: Antiproliferative activity against human K562 cells after 72 hrs by MTT assay. The assay is classed as functional, cell-based. Conditions: K562, 72 h.
Another assay concerns Jurkat. Briefly: Antiproliferative activity against human Jurkat cells after 72 hrs by MTT assay. The assay is classed as functional, cell-based.
Another assay deals with HeLa. Put plainly: Antiproliferative activity against human HeLa cells assessed as cell viability after 72 hrs by MTT assay. The class given is functional, cell-based. The essentials:
as §1

Assay [1] can be described thus: Inhibition of tubulin polymerization after 20 mins by turbidimetry. The essentials: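 Tubulin (10 µM) in glutamate buffer was preincubated with varied compound concentrations at 30 °C, then cooled to 0 °C. GTP was added and the mixture warmed to 30 °C in cuvettes while turbidity was recorded.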
Assay [2] can be described thus: Inhibition of tubulin polymerization after 20 mins by turbidimetry.

For orientation: IC50 means the concentration that inhibits the measured activity by half. For the molecule `COc1ccc(Nc2c(C(=O)c3cc(OC)c(OC)c(OC)c3)sc3ccccc23)cc1`, the IC50 in the assay on A549 came out at 9.3 µM; in the assay on HL-60 it was 3.7 µM; in the assay with K562 it was 2.9 µM; with Jurkat, 3.5 µM; in the assay with HeLa it was 7.7 µM.

In the case of `COc1ccc(-c2c(C(=O)c3cc(OC)c(OC)c(OC)c3)sc3ccccc23)c(OC)c1`, the IC50 was found to be 5.8 µM in the assay on A549; 4.6 µM in the assay with HL-60; 4.1 µM in the assay with K562; 4 µM with Jurkat; 3.9 µM in the assay on HeLa.

As to `COc1cc(C(=O)c2sc3ccccc3c2Nc2ccccc2)cc(OC)c1OC`, the IC50 was 3 µM in the assay on A549; 5.2 µM in the assay with HL-60; 2.3 µM in the assay on K562; 1.6 µM in the assay with Jurkat; 2.7 µM with HeLa.

Take `COc1cc(C(=O)c2sc3ccccc3c2-c2ccccc2)cc(OC)c1OC`: the half-maximal inhibitory concentration (IC50) with A549 was 5 µM; in the assay with HL-60 it was 1.7 µM; in the assay with K562, 2.1 µM; in the assay with Jurkat, 1.5 µM; with HeLa it was 1.9 µM.

Turning to `COc1cc(C(=O)c2sc3ccccc3c2-c2ccc(F)cc2)cc(OC)c1OC`, the IC50 in the assay with A549 came to 3.2 µM; in the assay on HL-60 it was 3.2 µM; in the assay with K562, 2.1 µM; with Jurkat, 2.3 µM; in the assay on HeLa, 3 µM.

A word on the inhibition: it is the change of the read-out against control, counted positive when it falls. A lower inhibition goes with a weak effect. On to `CCOc1ccc(Nc2c(C(=O)c3cc(OC)c(OC)c(OC)c3)sc3cc(C)ccc23)cc1`, for which the half-maximal inhibitory concentration (IC50) in the assay with A549 came out at 5.8 µM; with HL-60 it was 4 µM; in the assay with K562, 4.3 µM; in the assay on Jurkat, 5 µM; with HeLa, 4.3 µM. In assay [1], this molecule gave an inhibition of 50%.

For the molecule `COc1ccc(OC)c(-c2c(C(=O)c3cc(OC)c(OC)c(OC)c3)sc3ccccc23)c1`, the IC50 with A549, with HL-60, in the assay on K562 and with Jurkat was greater than 10 µM in each case.

With `COc1cc(C(=O)c2sc3ccccc3c2-c2ccc(C)cc2)cc(OC)c1OC`, the half-maximal inhibitory concentration (IC50) in the assay on A549 came to 7.8 µM; in the assay on HL-60 it was 1.4 µM; in the assay on K562 it was 3.5 µM; in the assay on Jurkat it was 3.3 µM; in the assay on HeLa, 3.7 µM.

`COc1cc(C(=O)c2sc3ccccc3c2Nc2ccc(Cl)cc2)cc(OC)c1OC`: the 50% inhibitory concentration (IC50) in the assay on A549 was found to be 3.1 µM; with HL-60, 5.4 µM; with K562, 1.1 µM; in the assay on Jurkat it was 1.9 µM; in the assay with HeLa, 3.7 µM.

Consider `COc1cc(C(=O)c2sc3ccccc3c2-c2ccc(SC)cc2)cc(OC)c1OC`, for which the IC50 with A549 amounted to 5.4 µM; in the assay with HL-60, 1.3 µM; with K562 it was 1.8 µM; with Jurkat, 1.9 µM; in the assay on HeLa, 3.5 µM.

Consider `COc1ccccc1-c1c(C(=O)c2cc(OC)c(OC)c(OC)c2)sc2ccccc12`, for which the half-maximal inhibitory concentration (IC50) is greater than 10 µM in the assay on A549; 2.9 µM in the assay on HL-60; 3.4 µM in the assay on K562; 2.9 µM in the assay on Jurkat; 5 µM in the assay on HeLa.

`COc1cc(C(=O)c2sc3ccccc3c2Nc2ccc(C)cc2)cc(OC)c1OC`: the IC50 in the assay with A549 stood at 2.6 µM; in the assay with HL-60 it was 4.6 µM; in the assay on K562, 1.6 µM; in the assay with Jurkat, 1.7 µM; with HeLa, 3.5 µM.

Consider `CCOc1ccc(-c2c(C(=O)c3cc(OC)c(OC)c(OC)c3)sc3ccccc23)cc1`, for which the half-maximal inhibitory concentration (IC50) in the assay on A549 is 3.1 µM; in the assay with HL-60, 3.5 µM; in the assay with K562, 3.1 µM; in the assay with Jurkat, 4.1 µM; in the assay with HeLa it was 3 µM.

As for `COc1cc(C(=O)c2sc3ccccc3c2-c2ccc(Cl)cc2)cc(OC)c1OC`, the IC50 in the assay with A549 was determined as 7.5 µM; with HL-60, 3.3 µM; in the assay on K562, 4.2 µM; with Jurkat, 3.7 µM; with HeLa, 5.2 µM.

Take `COc1cc(C(=O)c2sc3cc(C)ccc3c2Nc2ccc(C)cc2)cc(OC)c1OC`: the 50% inhibitory concentration (IC50) in the assay on A549 is 1.9 µM; in assay [2], 15 µM; in the assay on HL-60, 1.9 µM; in the assay on K562, 1.4 µM; in the assay with Jurkat, 2.5 µM; with HeLa it was 0.98 µM.

`COc1ccc(-c2c(C(=O)c3cc(OC)c(OC)c(OC)c3)sc3ccccc23)cc1C`: the half-maximal inhibitory concentration (IC50) in the assay with A549, in the assay with HL-60, with K562, in the assay on Jurkat and in the assay with HeLa was greater than 10 µM each time.

Turning to `COc1ccc(-c2c(C(=O)c3cc(OC)c(OC)c(OC)c3)sc3ccccc23)cc1`, the IC50 in the assay with A549 was determined as 4.4 µM; in the assay with HL-60, 1.6 µM; in the assay with K562, 1.7 µM; in the assay with Jurkat, 1.6 µM; with HeLa, 4.2 µM.
